Laboratory results published in ChEMBL document CHEMBL2380254, “Optimization of tocotrienols as antiproliferative and antimigratory leads” (Eur J Med Chem, 2013).

Columns and labels:
Assay type in all cases: functional
MDA-MB-468 = experiment: Growth inhibition of human MDA-MB-468 cells assessed as cell growth at 10 uM after 48 hrs by sulforhodamine B assay; settings: MDA-MB-468, 48 h, read-out: Activity
Outline: (§1)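 Single-dose NCI-60 screen: adherent cells in RPMI 1640 with 5% FBS were exposed to 10 µM for 48 h at 37 °C after a 24 h preincubation. They were fixed in situ with cold TCA (10% final), stained with 0.4% SRB in 1% acetic acid, solubilized in 10 mM Tris base, and read at 515 nm. Percent growth was taken relative to time-zero and control plates.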

BT-549 = experiment: Growth inhibition of human BT549 cells assessed as cell growth at 10 uM after 48 hrs by sulforhodamine B assay; settings: BT-549, 48 h, read-out: Activity
Outline: (§2)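 NCI-60 single-dose screen at 10 µM: cells in RPMI 1640 with 5% FBS, preincubated 24 h, then exposed 48 h at 37 °C. TCA fixation (16% final for suspension cells), SRB staining, absorbance 515 nm. Percent growth relative to time-zero and untreated control plates; negative values indicate cell kill.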

DU-145 = experiment: Growth inhibition of human DU145 cells assessed as cell growth at 10 uM after 48 hrs by sulforhodamine B assay; settings: DU-145, 48 h, read-out: Activity; outline: as §2
TK-10 = experiment: Growth inhibition of human TK10 cells assessed as cell growth at 10 uM after 48 hrs by sulforhodamine B assay; settings: TK-10, 48 h, read-out: Activity
Outline: (§3)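 Single-dose NCI-60 test at 10 µM. Cells were grown in RPMI 1640 with 5% FBS and 2 mM L-glutamine, preincubated 24 h, with T0 plates TCA-fixed. Exposure was 48 h at 37 °C, 5% CO2. Cells were fixed with cold TCA (final 10%, 4 °C, 60 min), stained with SRB and read at 515 nm. Percent growth was taken relative to T0 and untreated control; negative values denote cell kill.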

ACHN = experiment: Growth inhibition of human ACHN cells assessed as cell growth at 10 uM after 48 hrs by sulforhodamine B assay; settings: read-out: Activity; outline: as §2
[1] = Growth inhibition of human NCI-ADR-RES cells assessed as cell growth at 10 uM after 48 hrs by sulforhodamine B assay; settings: read-out: Activity; outline: as §1
OVCAR-5 = experiment: Growth inhibition of human OVCAR5 cells assessed as cell growth at 10 uM after 48 hrs by sulforhodamine B assay; settings: OVCAR-5, 48 h, read-out: Activity; outline: as §1
SW-620 = experiment: Growth inhibition of human SW620 cells assessed as cell growth at 10 uM after 48 hrs by sulforhodamine B assay; settings: SW-620, 48 h, read-out: Activity; outline: as §3
COLO 205 = experiment: Growth inhibition of human COLO205 cells assessed as cell growth at 10 uM after 48 hrs by sulforhodamine B assay; settings: COLO 205, 48 h, read-out: Activity; outline: as §2
HOP-92 = experiment: Growth inhibition of human HOP92 cells assessed as cell growth at 10 uM after 48 hrs by sulforhodamine B assay; settings: HOP-92, 48 h, read-out: Activity; outline: as §2
[2] = Growth inhibition of human EKVX cells assessed as cell growth at 10 uM after 48 hrs by sulforhodamine B assay; settings: read-out: Activity; outline: as §2
[3] = Growth inhibition of human Hs 578T cells after 48 hrs by sulforhodamine B assay
Outline: (§4)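 NCI-60 screen: cells in RPMI 1640 with 5% FBS and 2 mM glutamine, 5000–40,000 cells/well, preincubated 24 h. Five concentrations (10-fold dilutions; 100 to 0.001 µM) applied for 48 h at 37 °C. TCA fixation, SRB stain, absorbance at 515 nm. Time-zero plates included; GI50 where 100×(T−T0)/(C−T0)=50.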

SK-OV-3 = experiment: Growth inhibition of human SKOV3 cells after 48 hrs by sulforhodamine B assay; settings: SK-OV-3, 48 h
Outline: (§5)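 NCI-60 five-dose screen. Cells were grown in RPMI 1640 with 5% FBS and 2 mM L-glutamine, plated at 5000–40,000 cells/well and incubated 24 h before dosing, with T0 plates TCA-fixed. DMSO stocks were diluted to doses of […] and exposed 48 h at 37 °C, 5% CO2. Cells were fixed with cold TCA (final 10%, 60 min, 4 °C), stained with 0.4% SRB in 1% acetic acid for 10 min, solubilized in 10 mM trizma base and read at 515 nm. GI50 is where 100×(T−T0)/(C−T0)=50.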

[4] = Growth inhibition of human NCI-ADR-RES cells after 48 hrs by sulforhodamine B assay
Outline: (§6)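 NCI-60 panel cells grown in RPMI 1640 with 5% FBS and 2 mM L-glutamine, seeded at 5000–40,000 cells/well and preincubated 24 h. Five 10-fold dilutions (0.001–100 µM) from DMSO stocks were added for 48 h at 37 °C. Adherent cells were fixed with cold TCA (10% final) for 60 min at 4 °C, stained with 0.4% SRB, and read at 515 nm. GI50 was set where 100×(T−T0)/(C−T0)=50.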

IGROV-1 = experiment: Growth inhibition of human IGROV1 cells after 48 hrs by sulforhodamine B assay; settings: IGROV-1, 48 h; outline: as §4
UACC-62 = experiment: Growth inhibition of human UACC62 cells after 48 hrs by sulforhodamine B assay; settings: UACC-62, 48 h; outline: as §5
UACC-257 = experiment: Growth inhibition of human UACC257 cells after 48 hrs by sulforhodamine B assay; settings: UACC-257, 48 h; outline: as §5
SK-MEL-2 = experiment: Growth inhibition of human SK-MEL-2 cells after 48 hrs by sulforhodamine B assay; settings: SK-MEL-2, 48 h; outline: as §6
MDA-MB-435 = experiment: Growth inhibition of human MDA-MB-435 cells after 48 hrs by sulforhodamine B assay; settings: MDA-MB-435, 48 h; outline: as §6
M14 = experiment: Growth inhibition of human M14 cells after 48 hrs by sulforhodamine B assay; settings: M14, 48 h; outline: as §4
U-251 = experiment: Growth inhibition of human U251 cells after 48 hrs by sulforhodamine B assay; settings: U-251, 48 h; outline: as §5
KM12 = experiment: Growth inhibition of human KM12 cells after 48 hrs by sulforhodamine B assay; settings: KM12, 48 h; outline: as §4
NCI-H460 = experiment: Growth inhibition of human NCI-H460 cells after 48 hrs by sulforhodamine B assay; settings: NCI-H460, 48 h; outline: as §6
MOLT-4 = experiment: Growth inhibition of human MOLT4 cells after 48 hrs by sulforhodamine B assay; settings: MOLT-4, 48 h
Outline: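 NCI-60 suspension lines in RPMI 1640 with 5% FBS and 2 mM L-glutamine, preincubated 24 h. A five-concentration 10-fold series (0.001–100 µM) was given for 48 h at 37 °C. Settled cells were fixed with 80% TCA (16% final), stained with SRB, and read at 515 nm. GI50 was taken where 100×(T−T0)/(C−T0)=50, with T0 plates fixed at drug addition.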

| SMILES | growth at 10 µM (MDA-MB-468) | growth at 10 µM (DU-145) | growth at 10 µM (TK-10) | growth at 10 µM (ACHN) | growth at 10 µM [1] | growth at 10 µM (OVCAR-5) | growth at 10 µM (SW-620) | growth at 10 µM (COLO 205) | growth at 10 µM [2] | GI50 [3] | GI50 (SK-OV-3) | GI50 [4] | GI50 (IGROV-1) | GI50 (UACC-62) | GI50 (UACC-257) | GI50 (SK-MEL-2) | GI50 (MDA-MB-435) | GI50 (M14) | GI50 (U-251) | GI50 (KM12) | further results |
| --- | --- | --- | --- | --- | --- | --- | --- | --- | --- | --- | --- | --- | --- | --- | --- | --- | --- | --- | --- | --- | --- |
| CC(C)=CCC/C(C)=C/CC/C(C)=C/CC[C@]1(C)CCc2c3c(cc(C)c2O1)OCN(CCCCCO)C3 | 43% | 37.2% | 76.3% | 81.6% | 43.1% | 87.3% | -83.7% | 3.96% | 90.5% | 7.26 µM | 6.85 µM | 5.89 µM | 6.18 µM | 5.87 µM | 6.97 µM | 7.47 µM | 5.8 µM | 6.63 µM | 5.71 µM | 7.41 µM | growth at 10 µM (BT-549): 110%; growth at 10 µM (HOP-92): 62.3%; GI50 (NCI-H460): 5.18 µM; GI50 (MOLT-4): 5.87 µM |
| CC(C)=CCC/C(C)=C/CC/C(C)=C/CC[C@]1(C)CCc2c3c(cc(C)c2O1)OCN(CCc1ccc(O)cc1)C3 | -44.6% | 42.1% | 100% | 91% | 37.5% | 91.2% | -95.2% | -69.9% | 90.7% | 6.29 µM | 6.2 µM | 5.93 µM | 4.34 µM | 6.01 µM | 7.33 µM | 7.02 µM | 4.54 µM | 6.66 µM | 4.32 µM | 1.6 µM | growth at 10 µM (BT-549): 105%; growth at 10 µM (HOP-92): 69.1%; GI50 (NCI-H460): 1.12 µM; GI50 (MOLT-4): 2.42 µM |
| CC(C)=CCC/C(C)=C/CC/C(C)=C/CC[C@]1(C)CCc2c3c(cc(C)c2O1)OCN(CCCCCCCCO)C3 | -90.7% | -57.7% | 51.2% | -97.6% | 18.7% | -70.8% | -46% | -94.5% | -53.4% | 0.938 µM | 2.24 µM | 3.37 µM | 1.34 µM | 4.79 µM | 0.656 µM | 5.59 µM | 1.16 µM | 1.14 µM | 0.544 µM | 0.784 µM | GI50 (NCI-H460): 0.71 µM; GI50 (MOLT-4): 0.996 µM |
| CC(C)=CCC/C(C)=C/CC/C(C)=C/CC[C@]1(C)CCc2c3c(cc(C)c2O1)OCN(CCCO)C3 | -29% | -13.6% | 75.9% | 42.5% | -26.4% | 40.4% | -92.1% | -92.5% | 82.7% | 2.03 µM | 1.98 µM | 1.96 µM | 1.81 µM | 1.81 µM | 1.79 µM | 2.27 µM | 1.65 µM | 1.92 µM | 1.72 µM | 2.1 µM | growth at 10 µM (BT-549): 92%; growth at 10 µM (HOP-92): 63.1%; GI50 (NCI-H460): 1.93 µM; GI50 (MOLT-4): 1.92 µM |
| COc1ccc(CCN2COc3cc(C)c4c(c3C2)CC[C@@](C)(CC/C=C(\C)CC/C=C(\C)CCC=C(C)C)O4)cc1OC | -25.4% | -4.93% | 97.7% | 75.7% | 49.1% | 42.7% | -98.1% | -72.5% | 85.5% | 2.3 µM | 1.9 µM | 2.02 µM | 2.08 µM | 1.64 µM | 5.58 µM | 2.63 µM | 1.66 µM | 1.79 µM | 1.67 µM | 2.07 µM | growth at 10 µM (BT-549): 105%; growth at 10 µM (HOP-92): 32.7%; GI50 (NCI-H460): 2.18 µM; GI50 (MOLT-4): 2.32 µM |
| CC(C)=CCC/C(C)=C/CC/C(C)=C/CC[C@]1(C)CCc2c3c(cc(C)c2O1)OCN(CCCCO)C3 | -63.2% | 2.95% | 88.4% | -57.1% | -68.8% | 6.91% | -79.7% | -76.8% | 85.4% | 18.5 µM | 16.4 µM | 16.8 µM | 14.8 µM | 17.5 µM | 11.4 µM | 18.9 µM | 17 µM | 21 µM | 6.64 µM | 11.9 µM | growth at 10 µM (BT-549): 88.2%; GI50 (NCI-H460): 6.18 µM; GI50 (MOLT-4): 16.2 µM |
| CC(C)=CCC/C(C)=C/CC/C(C)=C/CC[C@]1(C)CCc2c3c(c(C)c(C)c2O1)OCN(CCCCCO)C3 | 87.4% | 99.6% | 97.5% | 101% | 82.5% | 94.4% | -18.6% | 68.7% | 90.6% | 7.26 µM | 6.85 µM | 5.89 µM | 6.18 µM | 5.87 µM | 6.97 µM | 7.47 µM | 5.8 µM | 6.63 µM | 5.71 µM | 7.41 µM | growth at 10 µM (BT-549): 114%; growth at 10 µM (HOP-92): 63.4%; GI50 (NCI-H460): 5.18 µM; GI50 (MOLT-4): 5.87 µM |
| CC(C)=CCC/C(C)=C/CC/C(C)=C/CC[C@]1(C)CCc2c3c(c(C)c(C)c2O1)OCN(CCCCO)C3 | 57% | 88.8% | 101% | 78.8% | 57.5% | 83.1% | -16.1% | -16% | 108% | > 10 µM | 5.41 µM | > 10 µM | 6.53 µM | > 10 µM | 1.73 µM | > 10 µM | 4.68 µM | 5.99 µM | 1.55 µM | 1.94 µM | growth at 10 µM (BT-549): 104%; GI50 (NCI-H460): 1.94 µM; GI50 (MOLT-4): 3.46 µM |
